Reference: paper PMC4191598 (Journal of Medicinal Chemistry, 2014)

Tests used:
[1] = target: T1, human TLR7 (Homo sapiens, UniProt Q9NYK1); assay: Human TLR7 reporter gene assay; format: cell-based; details: for TLR7-agonistic activity (in words): TLR7 reporter gene assay
T1 sequence (Q9NYK1 27-1049): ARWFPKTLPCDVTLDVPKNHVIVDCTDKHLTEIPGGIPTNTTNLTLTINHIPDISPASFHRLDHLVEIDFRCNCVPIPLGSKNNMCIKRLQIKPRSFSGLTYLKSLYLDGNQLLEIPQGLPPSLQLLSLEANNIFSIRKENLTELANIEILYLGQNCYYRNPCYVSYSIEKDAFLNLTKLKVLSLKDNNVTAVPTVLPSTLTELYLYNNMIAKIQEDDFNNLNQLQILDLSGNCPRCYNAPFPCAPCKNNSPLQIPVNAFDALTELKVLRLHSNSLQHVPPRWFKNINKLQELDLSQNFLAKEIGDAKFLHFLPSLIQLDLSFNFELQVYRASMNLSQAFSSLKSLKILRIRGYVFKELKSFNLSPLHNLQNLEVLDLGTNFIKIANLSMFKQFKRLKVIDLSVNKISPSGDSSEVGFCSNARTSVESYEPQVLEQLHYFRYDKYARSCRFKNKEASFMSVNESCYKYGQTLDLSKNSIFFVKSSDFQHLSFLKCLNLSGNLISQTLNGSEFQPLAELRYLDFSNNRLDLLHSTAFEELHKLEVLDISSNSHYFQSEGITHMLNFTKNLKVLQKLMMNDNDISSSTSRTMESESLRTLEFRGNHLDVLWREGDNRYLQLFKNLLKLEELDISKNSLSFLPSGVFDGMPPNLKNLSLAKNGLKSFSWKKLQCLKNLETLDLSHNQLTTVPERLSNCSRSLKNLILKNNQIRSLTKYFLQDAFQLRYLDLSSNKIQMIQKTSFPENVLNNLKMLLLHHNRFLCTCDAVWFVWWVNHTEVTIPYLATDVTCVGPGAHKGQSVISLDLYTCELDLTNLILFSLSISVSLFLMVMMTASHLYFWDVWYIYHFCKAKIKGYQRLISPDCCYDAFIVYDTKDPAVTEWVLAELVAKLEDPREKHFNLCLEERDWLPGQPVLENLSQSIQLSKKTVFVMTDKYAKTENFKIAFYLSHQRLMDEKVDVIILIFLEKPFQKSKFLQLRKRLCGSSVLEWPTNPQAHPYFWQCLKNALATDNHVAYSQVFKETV

[2] = target: T2, human TLR8 (Homo sapiens, UniProt Q9NR97); assay: Human TLR8 reporter gene assay; format: cell-based; details: for TLR8-agonistic activity (in words): TLR8 reporter gene assay; for TLR7/TLR8 selectivity (in words): TLR7 and TLR8 reporter gene assays
T2 sequence (Q9NR97 27-1041): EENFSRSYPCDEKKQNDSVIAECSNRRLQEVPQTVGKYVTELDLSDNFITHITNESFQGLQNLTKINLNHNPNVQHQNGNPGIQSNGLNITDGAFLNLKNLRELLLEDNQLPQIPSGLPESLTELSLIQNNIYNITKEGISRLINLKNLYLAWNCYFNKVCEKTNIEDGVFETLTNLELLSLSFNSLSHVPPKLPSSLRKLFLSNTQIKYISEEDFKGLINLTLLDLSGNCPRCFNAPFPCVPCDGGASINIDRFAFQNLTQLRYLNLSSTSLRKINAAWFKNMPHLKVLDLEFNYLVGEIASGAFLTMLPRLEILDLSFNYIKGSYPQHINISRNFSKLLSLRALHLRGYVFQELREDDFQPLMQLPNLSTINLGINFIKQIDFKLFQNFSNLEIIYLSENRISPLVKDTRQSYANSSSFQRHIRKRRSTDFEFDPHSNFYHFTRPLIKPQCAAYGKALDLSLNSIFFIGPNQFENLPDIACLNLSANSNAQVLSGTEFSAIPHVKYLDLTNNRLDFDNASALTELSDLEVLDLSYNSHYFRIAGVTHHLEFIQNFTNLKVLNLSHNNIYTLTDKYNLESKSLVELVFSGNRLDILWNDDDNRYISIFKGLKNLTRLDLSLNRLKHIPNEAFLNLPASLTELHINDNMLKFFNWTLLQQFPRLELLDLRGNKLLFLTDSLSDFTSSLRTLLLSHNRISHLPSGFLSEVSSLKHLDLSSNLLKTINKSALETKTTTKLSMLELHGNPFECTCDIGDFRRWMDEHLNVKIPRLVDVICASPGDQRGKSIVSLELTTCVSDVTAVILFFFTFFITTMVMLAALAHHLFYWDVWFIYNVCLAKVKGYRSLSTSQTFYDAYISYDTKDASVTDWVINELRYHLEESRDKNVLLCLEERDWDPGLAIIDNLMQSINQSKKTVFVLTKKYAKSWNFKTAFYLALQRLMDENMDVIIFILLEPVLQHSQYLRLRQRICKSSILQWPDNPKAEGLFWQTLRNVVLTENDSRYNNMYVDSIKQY
Procedure, shortened: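 HEK-Blue cells carrying human TLR8, with secreted alkaline phosphatase under NF-κB/AP-1 promoter control, seeded at ~10^5 cells/mL and grown to confluency. Stimulated with graded concentrations of test compound. Supernatant sAP, proportional to NF-κB induction, read spectrophotometrically at 620 nm using an alkaline phosphatase-specific chromogen in the detection medium.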

[3] = system: human peripheral blood mononuclear cells (hPBMCs); assay: IFN-α induction in human PBMCs; format: cell-based; details: 12 h stimulation, graded concentrations
Procedure, shortened: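 Fresh PBMCs were isolated on Ficoll–Hypaque gradients from venous blood of consenting donors and plated at 10^5 cells/well. They were stimulated for 12 h with graded concentrations of test compound. Supernatants were collected by centrifugation and assayed in triplicate with high-sensitivity multisubtype IFN-α ELISA.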

[4] = target: T2, human TLR8; details: earlier observation; cited from earlier work
[5] = system: human lymphocytic subsets in whole blood; assay: CD69 up-regulation in lymphocytic subsets, ex vivo whole human blood; format: cell-based; details: 16.5 h

In the case of `CCCNc1nc2c(N)nc3ccccc3c2o1` [Compound 13, N^2-Propyloxazolo[4,5-c]quinoline-2,4-diamine], the “TLR7-agonistic activity (in words)” value [1] is reported as “entirely devoid of any detectable TLR7- or TLR8-agonistic activity” and the “TLR8-agonistic activity (in words)” value [2] is reported as “entirely devoid of any detectable TLR7- or TLR8-agonistic activity”.

With `Nc1nc2c(N)nc3ccccc3c2s1` [Compound 17, thiazolo[4,5-c]quinoline-2,4-diamine] the “TLR7-agonistic activity (in words)” value [1] was “inactive” and the “TLR8-agonistic activity (in words)” value [2] was “inactive”.

For `CCCCc1cn2c(n1)c(N)nc1ccccc12` [Compound 39, 2-Butylimidazo[1,2-a]quinoxalin-4-amine], the “TLR7/TLR8 selectivity (in words)” value [2] was “selective TLR8 agonists”.

For `CCCNc1nc2c(N)nc3ccccc3c2s1` [Compound 11, N^2-Propylthiazolo[4,5-c]quinoline-2,4-diamine], the EC50 [1] was 730 nM and the IFN-α induction [3] was “showed IFN-α inducing ability”.

For `CCCCc1cc2c(o1)c(N)nc1ccccc12` [Compound 5, 2-butylfuro[2,3-c]quinolin-4-amine], the “TLR8 agonism (in words)” value [4] is listed as “prominent and selective TLR8 agonism”.

With `CCCCC1CN2C(N)=Nc3ccccc3C2=N1` (stereo not drawn) [Compound 27, 2-Butyl-2,3-dihydroimidazo[1,2-c]quinazolin-5-amine] the “TLR7-agonistic activity (in words)” value [1] was “entirely inactive” and the “TLR8-agonistic activity (in words)” value [2] was “entirely inactive”.

With `CCCCc1nc2c3ccccc3nc(N)n2n1` [Compound 33, 2-Butyl[1,2,4]triazolo[1,5-c]quinazolin-5-amine] the “TLR7-agonistic activity (in words)” value [1] was “inactive” and the “TLR8-agonistic activity (in words)” value [2] was “inactive”.

For `CCCCc1nc2c(N)nc3ccccc3n2n1` [Compound 46, 2-Butyl[1,2,4]triazolo[1,5-a]quinoxalin-4-amine], the “TLR7-agonistic activity (in words)” value [1] was “complete loss of activity” and the “TLR8-agonistic activity (in words)” value [2] was “complete loss of activity”.

In the case of `CCCCc1cn2c(N)nc3ccccc3c2n1` [Compound 29, 2-Butylimidazo[1,2-c]quinazolin-5-amine], the “TLR7-agonistic activity (in words)” value [1] is reported as “entirely inactive” and the “TLR8-agonistic activity (in words)” value [2] is reported as “entirely inactive”.

For `CCCCc1nnc2c(N)nc3ccccc3n12` [Compound 49, 1-Butyl[1,2,4]triazolo[4,3-a]quinoxalin-4-amine], the “TLR7-agonistic activity (in words)” value [1] was “complete loss of activity” and the “TLR8-agonistic activity (in words)” value [2] was “complete loss of activity”.

With `CCCCc1nc2c(N)nc3ccccc3c2o1` [Compound 9, 2-Butyloxazolo[4,5-c]quinolin-4-amine] the IFN-α induction [3] was “showed IFN-α inducing ability”.

For `CCCCc1nc2c(o1)c(N)nc1ccccc12` [Compound 22b, 2-Butyloxazolo[5,4-c]quinolin-4-amine], the “TLR8-agonistic activity (in words)” value [2] was “negligibly low TLR8-agonistic activity”.

With `CCCCC1CN2C(=N1)C(N)=Nc1ccccc12` (stereo not drawn) [Compound 37, 2-Butyl-1,2-dihydroimidazo[1,2-a]quinoxalin-4-amine] the “TLR7/TLR8 selectivity (in words)” value [2] was “selective TLR8 agonists”.

With `CCC(=O)Nc1nc2c(N)nc3ccccc3c2s1` [Compound 16, N-(4-Aminothiazolo[4,5-c]quinolin-2-yl)propionamide] the “TLR7-agonistic activity (in words)” value [1] was “inactive” and the “TLR8-agonistic activity (in words)” value [2] was “inactive”.

For `CCCCc1nc2c(s1)c(N)nc1ccccc12` [Compound 22a, 2-Butylthiazolo[5,4-c]quinolin-4-amine], the “TLR7-agonistic activity (in words)” value [1] was “completely inactive” and the “TLR8-agonistic activity (in words)” value [2] was “completely inactive”.

With `CCCCn1cc2c(n1)c(N)nc1ccccc12` [Compound 53, 2-Butyl-2H-pyrazolo[3,4-c]quinolin-4-amine] the “CD69 expression in cytokine-induced killer-, natural killer-, T- and B-lymphocytic subsets” value [5] was “dramatically enhanced expression” and the IFN-α induction [3] was “showed IFN-α inducing ability”.
